Test results published in the RNAGym collection of RNA variant scans (doi:10.1038/s41586-018-0170-7).

B1: tRNA (parent)
chain: GUUCCGUUGGCGUAAUGGUAACGCGUCUCCCUCCUAAGGAGAAGACUGCGGGUUCGAGUCCCGUACGGAACG

Variants of: B1
Experiment: yeast fitness, log relative to wild type (ln ratio); higher = fitter; tRNA-Arg(CCU), competitive growth, 37 C, 1 M NaCl
Outline: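 Two independent transformations put a combinatorial tRNA-Arg(CCU) variant library on a HIS3 centromeric plasmid into BY4742 lacking the chromosomal gene. Pools were grown in SC-HIS at 30 °C for 4 generations, then in SC-HIS 1M NaCl at 37 °C for ~6.5 generations (~26.5 h), with three outputs taken per input. Fitness compares a genotype's generations with the wild type's as a natural log ratio. Those generations are OD-scaled log2 output/input frequencies, inverse-variance weighted across replicates, from 125 bp paired-end Illumina counts.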

Variant | yeast fitness (ln)
U2C G6U A43C A69G C71U | -0.255
U2G A43C C46U A70U C71U | -0.0246
U2G A43C C46U A70G C71U | -0.149
U2G A43C C46U A69G | -0.0675
U2C G6U A43C C46U C66U A70G | -0.0851
U2C G6U A43C C46U C66U A70U | -0.123
U2C G6U C46U C66U A70G C71U | -0.0117
U2C G6U C27U A43C C66U C71U | -0.338
U2C G6U C27U A43C C46U A69G C71U | -0.187
U2C G6U C66A A69G A70G C71U | -0.00896
U2C G6U C66U A69G A70G | -0.103
U2C G6U C66U A69G A70U | -0.179
U2C G6U C27U A43C A70G C71U | -0.324
U2C G6U C27U A43C C46U C66U C71U | -0.299
U2C G6U C27U A43C | -0.0819
U2C G6U C46U C66A A70G C71U | -0.0101
U2C G6A C71U | -0.0812
U2C G6U C27U C66A A70U C71U | -0.26
U2C G6U C27U C46U C66A A69G A70U C71U | -0.319
U2C G6A C66A A70U C71U | -0.0758
U2C G6U C46U C66U A69G A70U C71U | -0.282

Variant | yeast fitness (ln)
U2C G6U A43C A69G A70G C71U | -0.13
U2C G6U A43C C46U C66A A70U C71U | -0.153
U2C G6U C27U A43C C66U A69G A70G C71U | -0.347
U2C G6U A43C C46U A69G A70U | -0.0621
U2C G6U A43C C46U A69G A70G | -0.3
U2C G6U C27U A43C C46U A70G C71U | -0.132
U2C G6U C27U C66A A69G A70G | -0.0927
U2C G6U C46U C66A A69G A70G C71U | -0.0159
U2C G6U C27U C66U C71U | -0.265
U2C G6A C46U A70G C71U | -0.0308
U2C G6U C27U A43C C46U C66U A69G A70G C71U | -0.275
U2C G6U C46U C66A A69G A70U C71U | -0.185
U2C G6U A69G C71U | -0.0844
U2C G6U A70U C71U | -0.102
U2C G6U A43C A69G A70U C71U | -0.4
U2C G6U C27U C66U A70U C71U | -0.35
U2C G6U C27U C46U A70G C71U | -0.359
U2C G6U C71U | -0.0615
U2C G6U A43C C46U C66U A69G A70U C71U | -0.471
U2G A43C A69G A70G C71U | -0.168
U2C G6U C27U C46U A69G A70G C71U | -0.244

Variant | yeast fitness (ln)
U2C G6U C27U A43C C66U A70U | -0.156
U2C G6U C27U A43C C66U A70G | -0.366
U2C G6A C46U A70U | -0.0378
U2C G6A C46U A70G | 0.00625
U2C G6U C27U A43C C66A A70U C71U | -0.272
U2C G6A C66U A69G C71U | -0.225
U2C G6U C27U A43C C66U A70G C71U | -0.313
U2C G6U C46U C66U A69G A70G C71U | -0.1
U2C G6U C46U C71U | -0.0792
U2C G6U C66U A69G A70G C71U | -0.346
U2C G6U C66A A69G A70G | -0.0222
U2C G6U C66A A69G A70U | -0.25
U2C G6U A43C C46U A69G A70G C71U | -0.149
U2C G6U C27U A43C C46U C66A A69G A70U C71U | -0.26
U2C G6A C46U C66A A69G A70G C71U | -0.258
U2C G6U C27U C46U C66U A69G A70U | -0.218
U2C G6U C27U C46U C66U A69G A70G | -0.3
U2C G6U C27U C46U C66U A70U C71U | -0.335
U2G A43C C46U C66A A70G C71U | -0.165
U2C G6U C27U A43C C46U C66U A69G C71U | -0.465
U2C G6U A43C C46U C66A A70G C71U | 0.00139

Variant | yeast fitness (ln)
U2C G6U C27U A43C C46U C66U | -0.0875
U2C G6U C27U A43C C46U C66A | 0.00284
U2C G6U C27U A43C C46U C66A A69G A70G | -0.051
U2C G6U C27U A43C C46U C66A A69G A70U | -0.101
U2C G6U | -0.00207
U2C G6U C27U A43C A69G A70U C71U | -0.513
U2C G6U C66U A70U C71U | -0.233
U2C G6A C46U A69G A70U C71U | -0.183
U2C G6U C27U C46U C66A A70U C71U | -0.161
U2C G6U C66U A70U | -0.0735
U2C G6U C66U A70G | -0.0259
U2C G6U C27U A69G A70U C71U | -0.354
U2C G6U C27U A69G C71U | -0.22
U2C G6U A43C C66A A69G A70U | -0.338
U2C G6U A43C C66A A69G A70G | -0.029
U2C G6A C46U C66A A70G C71U | -0.142
U2C G6A C66U A69G A70U C71U | -0.343
U2G A43C C46U A69G A70G C71U | -0.12
U2C G6A C46U C66U A69G | -0.293
U2C G6U C27U C46U C66A A69G A70U | -0.114
